Each structure is given as a SMILES string.

Assay [1] addresses T1, Potassium voltage-gated channel subfamily A member 3 (Homo sapiens, UniProt P22001). Nature of the assay: Dissociation constant for the blockade of voltage-gated potassium channel subunit Kv1.3 in human lymphocytes; no effect when tested at 1 uM. The assay is classed as cell-based. The gist of the method:
(§1)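 Whole-cell patch clamp on cells stably expressing Kv1.3, holding potential −80 mV. Bath: Ringer (160 mM NaCl, 4.5 mM KCl, 2 mM CaCl2, 1 mM MgCl2, 10 mM HEPES, pH 7.4). Pipette: 134 mM KF, 2 mM MgCl2, 10 mM HEPES, 10 mM EGTA, pH 7.2. 500-ms pulses to 40 mV every 45 s. Single test concentration only.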

Assay [2] has as its target T1, Potassium voltage-gated channel subfamily A member 3. Nature of the assay: Dissociation constant for the blockage of voltage-gated potassium channel subunit Kv1.3 in human lymphocytes. In kind it is cell-based.
The species named for another assay is Homo sapiens. Nature of the assay: Inhibition of anti-CD3 dependent human T cell proliferation. The assay is classed as functional. The gist of the method: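 PBMCs from healthy volunteers, isolated on a density gradient, seeded at 2×10^5 cells/well in supplemented RPMI 1640. Compound preincubation 60 min, then anti-CD3 antibody 50 ng/mL for 48 h. [3H]thymidine added for the last 6 h; incorporation counted by scintillation. Normalized to maximal control incorporation. Triplicate.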

Assay [3] can be described thus: Selectivity for Kv1.3 over Kv1.2 voltage-gated potassium channel subunit. The gist of the method:
(§2)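 Ringer bath, KF/EGTA pipette. Kv1.1, Kv1.2, Kv1.5, Kv1.7 and IKCa1 recorded in stably or transiently expressing cells. Kd from Hill fit to reduction in current area. Each compound 2–3 times at 3–5 concentrations.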

A short description of assay [4]: Selectivity for Kv1.3 over Kv1.1 voltage-gated potassium channel subunit. The gist of the method:
as §2

Assay [5] addresses T1, Potassium voltage-gated channel subfamily A member 3. The experiment in a line: Dissociation constant for blockade of voltage-gated potassium channel subunit Kv1.3 in human lymphocytes; no effect when tested at 10 uM. In kind it is cell-based. Put shortly:
as §1

Assay [6] is described as follows: Selectivity for Kv1.3 voltage-gated K+ channel over IKCa1 [Ca2+] activated K+ channel. Put shortly: as §2
Assay [7] is described as follows: Selectivity for Kv1.3 over Kv1.5 voltage-gated potassium channel subunit. The gist of the method: as §2
The nature of assay [8]: Selectivity for Kv1.3 over Kv1.7 voltage-gated potassium channel subunit. The gist of the method: as §2

T1 sequence (P22001 whole entry): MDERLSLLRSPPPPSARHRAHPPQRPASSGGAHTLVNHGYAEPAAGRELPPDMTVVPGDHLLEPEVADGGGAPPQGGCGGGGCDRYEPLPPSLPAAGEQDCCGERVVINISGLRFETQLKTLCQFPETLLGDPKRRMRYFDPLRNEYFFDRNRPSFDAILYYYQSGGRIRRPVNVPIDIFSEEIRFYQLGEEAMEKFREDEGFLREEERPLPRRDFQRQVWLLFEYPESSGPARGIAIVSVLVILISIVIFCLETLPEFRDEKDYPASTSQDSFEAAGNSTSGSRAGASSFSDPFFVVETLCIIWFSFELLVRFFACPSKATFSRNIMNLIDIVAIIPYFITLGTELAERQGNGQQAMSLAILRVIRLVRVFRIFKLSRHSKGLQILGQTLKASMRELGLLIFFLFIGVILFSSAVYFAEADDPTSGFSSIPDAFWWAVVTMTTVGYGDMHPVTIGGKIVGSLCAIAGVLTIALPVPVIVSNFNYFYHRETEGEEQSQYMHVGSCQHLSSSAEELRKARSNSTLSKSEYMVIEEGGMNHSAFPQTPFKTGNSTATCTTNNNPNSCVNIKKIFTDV

`COc1c(C(=O)/C=C/c2ccccc2)c(OCc2ccc(COc3c(C(=O)/C=C/c4ccccc4)c(OC)c4ccoc4c3OC)cc2)c(OC)c2occc12`: in [1], the equilibrium dissociation constant (Kd) (commonly the concentration at which binding is half-saturated) is “Not Active”. `COc1c(C(C)O)c(OCc2ccc(COc3c(C(C)O)c(OC)c4occc4c3OC)cc2)c(OC)c2occc12` (stereo unspecified): the equilibrium dissociation constant (Kd) in [2] is 2 µM. `COc1c(C(=O)/C=C/c2ccccc2)c(O)cc2occc12` registered a dissociation constant Kd in [2] of 17 µM. Still for that read-out and setting: in the case of `COc1c(C(C)=O)c(OCc2cccc(COc3c(C(C)=O)c(OC)c4ccoc4c3OC)c2)c(OC)c2occc12` it was 0.56 µM.

Regarding `COc1c(C(C)=O)c(OCCCCCCOc2c(C(C)=O)c(OC)c3ccoc3c2OC)c(OC)c2occc12`, it took 0.8 µM to reach a half-maximal effect in the assay listed under Homo sapiens (EC50). The Kd was found to be 0.25 µM in assay [3], 0.68 µM in assay [2] and 0.3 µM in assay [4]. Consider `COc1c(C(=O)/C=C/c2cccc(/C=C/C(=O)c3c(O)c(OC)c4occc4c3OC)c2)c(O)c(OC)c2occc12`, for which, in assay [5], the dissociation constant (Kd) result is “Not Active”. As for `COc1c(/C(C)=N/N=C(\C)c2c(O)c(OC)c3occc3c2OC)c(O)c(OC)c2occc12`, in assay [2], binding was characterised by a dissociation constant (Kd) of 70 µM. As to `COc1c(C(=O)/C=C/c2ccccc2)c(O)c(OC)c2occc12`, the equilibrium dissociation constant (Kd) in [6] was over 100 µM; in assay [3], over 50 µM; in assay [7] it was 5.1 µM; in assay [8], 10 µM; in [4], 1.2 µM. Further, the EC50 – broadly, the midpoint of the concentration-response curve – in the assay filed under Homo sapiens stood at 0.6 µM. For `COc1c(C(C)=O)c(O)cc2occc12`, the affinity in assay [2], expressed as Kd, was 100 µM.

`COc1c(C(=O)/C=C/c2cccc(O)c2)c(O)c(OC)c2occc12`: the equilibrium dissociation constant (Kd) in assay [6] is over 100 µM; in [3], over 50 µM; in assay [7], 12 µM; in assay [8], 50 µM; in assay [4] it was 1.7 µM. Also, the concentration for a half-maximal effect (EC50) in the assay listed under Homo sapiens stood at 1 µM. `COc1c(C(=O)/C=C/c2cccs2)c(O)c(OC)c2occc12` yielded an equilibrium dissociation constant (Kd) in assay [2] of 1 µM.

With `COc1c(C(=O)/C=C/C=C/c2ccccc2)c(O)c(OC)c2occc12`, in assay [1], the Kd entry is reported as “Not Active”.

In the case of `COCCOCCOCCOCCOC(=O)c1cc(COc2c(C(C)=O)c(OC)c3ccoc3c2OC)ccc1COc1c(C(C)=O)c(OC)c2ccoc2c1OC`, the equilibrium dissociation constant (Kd) result in [5] is recorded as “Not Active”. Take `COc1c(C(C)=O)c(OCCOCCOc2c(C(C)=O)c(OC)c3ccoc3c2OC)c(OC)c2occc12`: the dissociation constant (Kd) in assay [2] was 4 µM. For `COc1c(C(C)=O)c(OCc2ccc(COc3cc4occc4c(OC)c3C(C)=O)cc2)cc2occc12`, the affinity in assay [2], expressed as Kd, was 1 µM. On the same count and under the same terms, in the case of `COc1c(C(C)=O)c(OCc2ccc(COc3c(C(C)=O)c(OC)c4ccoc4c3OC)cc2)c(OC)c2occc12` it was 3.1 µM. For the molecule `COc1c(C(C)=O)c(OCc2cc(COc3c(C(C)=O)c(OC)c4ccoc4c3OC)cc(COc3c(C(C)=O)c(OC)c4ccoc4c3OC)c2)c(OC)c2occc12`, the Kd result in assay [5] is reported as “Not Active”. For `COc1cccc(/C=C/C(=O)c2c(O)c(OC)c3occc3c2OC)c1`, the dissociation constant (Kd) was over 100 µM in assay [6]; over 50 µM in assay [3]; 20 µM in assay [7]; over 50 µM in assay [8]; 0.8 µM in assay [2]; 2 µM in assay [4]. The molecule further yielded an EC50 in the assay listed under Homo sapiens of 1 µM. As for `COc1c(C(=O)CCc2ccccc2)c(O)c(OC)c2occc12`, the Kd in [2] came out at 0.6 µM.

In [2], `COc1c(C(C)=O)c(OCCCCCOc2c(C(C)=O)c(OC)c3ccoc3c2OC)c(OC)c2occc12` returned a Kd of 0.82 µM.

`COc1c(C(C)=O)c(OCc2ccc(COc3c(C(C)=O)c(OC)c4ccoc4c3OC)c(C(=O)O)c2)c(OC)c2occc12` yielded a Kd in assay [2] of 5 µM. As for `COc1c(C(C)=O)c(OCc2ccccc2)c(OC)c2occc12`, the Kd in assay [2] was determined as 10 µM. On the same count and under the same terms, the result for `COc1c(C(=O)/C=C/c2cc(Br)cs2)c(O)c(OC)c2occc12` reads 0.8 µM; that for `COc1c(C(C)=O)c(OCCCCCCCOc2c(C(C)=O)c(OC)c3ccoc3c2OC)c(OC)c2occc12`, 3 µM; that for `COc1c(C(C)=O)c(O)c(OC)c2occc12`, 50 µM. Turning to `COc1c(C(=O)/C=C/c2ccc(C)cc2)c(O)c(OC)c2occc12`, the affinity in [2], expressed as Kd, was 0.7 µM. As for `C=C1C[C@@]2(O)[C@@H]3CC[C@@]4(C)[C@@H]5C=CC(=O)OC[C@]5(C(C)OC(C)=O)[C@@H](OC(C)=O)[C@@H](OC(C)=O)[C@@H]4[C@@]3(C)[C@H](OC(C)=O)[C@H](OC(C)=O)[C@@]2(C)C2(C(=O)OC)O[C@H]12` (stereo partly specified) [CORREOLIDE], a half-maximal response in the assay listed under Homo sapiens (EC50) required 0.3 µM. Also, binding in assay [2] was put at a Kd of 0.1 µM. As for `Nc1ccncc1` [DALFAMPRIDINE], the dissociation constant Kd came to 29 µM in assay [6], 590 µM in assay [3], 270 µM in assay [7] and 290 µM in assay [4].

Values taken from ChEMBL document CHEMBL1149170, “Khellinone derivatives as blockers of the voltage-gated potassium channel Kv1.3: synthesis and immunosuppressive activity” (J Med Chem, 2004).
